High-throughput results from PubChem.
Lipid droplet: hepatic lipid droplet formation modulation; AML12 mouse hepatocytes, oleate lipid droplets, BODIPY imaging; inhibition, % at 6.5 µM; actives 0.4% (n = 240,000); AID 1656;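 active = lipid droplet intensity inhibited by at least 50%, with more than 500 cells counted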
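Material: mouse AML12 hepatocyte cell line, fixed after treatment; Timing: compound with oleate, overnight; Technique: high-content imaging of BODIPY-stained droplets and DAPI nuclei; Probe or stimulus: oleate, 100 µM final; Dosing: compound at 6.5 µM only.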
MC4R barr agon: activates human MC4R beta-arrestin recruitment; P32245; activation, % at 8.9 µM; actives 0.98% (n = 360,000); U2OS MC4R beta-arrestin complementation, luminescence; percent of melanotan II response, DMSO zero;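 active = activation above a per-plate cutoff, the mean activation of sample wells on that plate plus 3 SD, cut at about 8% in these data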
MC4R antagonist: blocks human MC4R cAMP signaling | MC4R-expressing cells, MTII-stimulated cAMP, LANCE TR-FRET | inhibition, % at 6.5 µM | actives 0.48% (n = 360,000);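 active = inhibition above its plate's cutoff, the mean of tested wells on that plate plus 3 SD, cut at about 29% in these data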;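 note: 0% = Melanotan II alone and 100% = Melanotan II plus saturating MCL0020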
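Material: human MC4R-expressing U2OS cells. Probe or stimulus: Melanotan II challenge. Dosing: 6.5 µM single dose. Times: 30-min compound, 1-h challenge, 1-h detection, room temperature. Technique: TR-FRET with Eu-cAMP and labeled anti-cAMP, 671 nm. Replication: singlicate.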
m5-HT2A agonist: agonists of mouse serotonin 5-HT2A receptor (HTR2A) | CHO-K1 mHTR2A beta-arrestin complementation, luminescence; percent of 30 µM serotonin response | P35363 | activation, % at 7.6 µM | actives 0.66% (n = 360,000);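 active = activation above a run cutoff, the mean activation of all tested compounds plus 3 SD, cut at about 14% in these data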;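 note: 0% = plate median of compound wells and 100% = 30 µM serotonin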
Target sequence (P35363 whole entry, looked up): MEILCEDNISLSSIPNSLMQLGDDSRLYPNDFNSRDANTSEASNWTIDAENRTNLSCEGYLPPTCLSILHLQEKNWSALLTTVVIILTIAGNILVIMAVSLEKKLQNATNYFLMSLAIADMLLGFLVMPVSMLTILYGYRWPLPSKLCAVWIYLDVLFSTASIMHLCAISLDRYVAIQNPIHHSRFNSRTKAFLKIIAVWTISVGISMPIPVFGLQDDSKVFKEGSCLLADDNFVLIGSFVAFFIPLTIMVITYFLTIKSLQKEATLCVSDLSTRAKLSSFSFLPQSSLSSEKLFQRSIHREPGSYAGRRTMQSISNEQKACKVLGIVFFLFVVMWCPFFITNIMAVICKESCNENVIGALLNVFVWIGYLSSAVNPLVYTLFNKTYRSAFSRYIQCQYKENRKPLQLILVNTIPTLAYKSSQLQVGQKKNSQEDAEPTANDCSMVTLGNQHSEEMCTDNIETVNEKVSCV
PREPL inh: human PREPL enzyme inhibition; inhibition, % at 5.96 µM; Q4J6C6; AID 2751; actives 0.68% (n = 320,000); recombinant PREPL, fluorescence polarization activity-based probe; in the data active = inhibition above about 43%;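 note: 0% = enzyme with DMSO and 100% = wells lacking enzyme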
NTR1 ag: activates human neurotensin receptor 1; actives 0.17% (n = 330,000); activation, % at 20 µM; AID 493036; NTR1-U2OS beta-arrestin-GFP spot imaging, agonist mode;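 active = activation at or above 40% of the spot to cytoplasm intensity ratio, with at least 20 cells analyzed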;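 note: 0% = DMSO without peptide and 100% = 100 nM NTR1 peptide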
MC4R barr ag: human MC4R beta-arrestin agonism confirmation; actives 31% (n = 2,400); shares compounds with MC4R barr agon; U2OS MC4R beta-arrestin recruitment, luminescence; scaled DMSO 0%, Melanotan II 100%; activation, % at 8.9 µM;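 active = mean activation across replicates above the hit cutoff set in the earlier primary screen, cut at about 8% in these data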
MOR DOR agonist: activates mu-delta opioid heterodimer, MC4R agonist counter-screen; shares compounds with MC4R barr agon; U2OS PathHunter beta-arrestin, beta-gal luminescence; percent of deltorphin B response, DMSO zero; activation, % at 9.2 µM; actives 5.8% (n = 2,400); AID 602194;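 active = mean activation across replicates exceeds the hit threshold derived in the earlier primary screen, cut at about 18% in these data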;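 note: 100% = deltorphin B at 0.9 µM final and 0% = DMSO alone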
* = called active by the depositor. Most compounds without a hit are left out; they make up all but 2.7% or so of the library.

What do the screens show for `Cc1ccc(-c2cc(C(=O)N/N=C/c3c(C)nn(C)c3C)c3ccccc3n2)cc1C`?
MC4R barr agon: 11*; MC4R antagonist: 10; m5-HT2A agonist: -4; PREPL inh: -7; NTR1 ag: 12; MC4R barr ag: 9.3*; MOR DOR agonist: 4

Results for CCn1cc(C(=O)OCC(=O)Nc2c(C)cccc2C)c(=O)c2ccc(C)nc21 ?
Lipid droplet: -5; MC4R barr agon: 0; MC4R antagonist: -10; m5-HT2A agonist: -3; PREPL inh: 10; NTR1 ag: 1

What do the screens show for `C=CCN(C(=O)c1csnn1)C(C(=O)NCc1ccc(F)cc1)c1ccccc1F` (stereo unspecified)?
Lipid droplet: 25; MC4R barr agon: 2; MC4R antagonist: 11; m5-HT2A agonist: 12; PREPL inh: 1; NTR1 ag: 0

What do the screens show for `Cc1cccc(C)c1OC(=O)CSc1nnc(-c2ccccc2O)o1`?
Lipid droplet: -1; MC4R barr agon: 54*; MC4R antagonist: 3; m5-HT2A agonist: 3; PREPL inh: 1; NTR1 ag: 9; MC4R barr ag: 8.2*; MOR DOR agonist: 4

What do the screens show for `CC(C)c1ccc(NS(=O)(=O)c2ccc(-n3cccn3)cc2)cc1`?
Lipid droplet: 26; MC4R barr agon: 13*; MC4R antagonist: 3; m5-HT2A agonist: -2; PREPL inh: -27; NTR1 ag: 10; MC4R barr ag: 17*; MOR DOR agonist: 11

How did CC(=O)C[C@@H](O)CC(=O)[C@@H]1OC(=O)CCCCCCCCc2ccccc21 do in these assays?
MC4R barr agon: 2; MC4R antagonist: 0; m5-HT2A agonist: 10; PREPL inh: 7; NTR1 ag: 0

How did COc1cc(C#Cc2c(-c3cncn3C)n(C)c3ccc(-c4cnc(N5CCOCC5)nc4)cc23)cc(OC)c1 do in these assays?
MC4R barr agon: -1; MC4R antagonist: 7; m5-HT2A agonist: 7; PREPL inh: 33; NTR1 ag: 0

How did CN(C)c1nc(N)c2ncc(=S)[nH]c2n1 do in these assays?
Lipid droplet: -13; MC4R barr agon: -3; MC4R antagonist: 11; m5-HT2A agonist: 0; PREPL inh: 4; NTR1 ag: 2

What do the screens show for `Clc1cccc(Cl)c1CON/C=N/c1ncnc2sccc12`?
Lipid droplet: -14; MC4R barr agon: 12*; MC4R antagonist: 10; m5-HT2A agonist: -4; PREPL inh: -11; NTR1 ag: 6; MC4R barr ag: 3; MOR DOR agonist: 5

Results for COc1ccc(NC(=O)COC(=O)C2COc3ccccc3O2)cc1OC (stereo unspecified) ?
MC4R barr agon: -1; MC4R antagonist: 6; m5-HT2A agonist: 3

Results for CSc1nc2ccc(NC(=O)COc3ccccc3F)cc2s1 ?
MC4R barr agon: 10*; MC4R antagonist: 1; m5-HT2A agonist: 11; PREPL inh: 7; NTR1 ag: 2; MC4R barr ag: 0; MOR DOR agonist: 3

Results for O=C(Cn1cc(C(F)(F)F)ccc1=O)N/N=C/c1ccc(Cl)c(Cl)c1 ?
Lipid droplet: 2; MC4R barr agon: 13*; MC4R antagonist: 19; m5-HT2A agonist: -1; PREPL inh: -3; NTR1 ag: 0; MC4R barr ag: -1; MOR DOR agonist: 9

What do the screens show for `CC(C)OC(=O)c1cc2c(=O)[nH]c(C(Cl)(Cl)Cl)nc2o1`?
Lipid droplet: 23; MC4R barr agon: 1; MC4R antagonist: 18; m5-HT2A agonist: 2; PREPL inh: 1; NTR1 ag: 2

Results for COc1cc2c(-c3ccc(O)cc3)nc3c(c(C)nn3-c3ccccc3)c2cc1OC ?
Lipid droplet: -1; MC4R barr agon: 10*; MC4R antagonist: 3; m5-HT2A agonist: 3; PREPL inh: -8; MC4R barr ag: 2; MOR DOR agonist: 2

Results for O=C(Cc1ccc(NC(=O)C2CCCN(C(=O)C3CCCCC3)C2)cc1)Nc1ccc(C(=O)N2CCOCC2)cc1 (stereo unspecified) ?
MC4R barr agon: -1; MC4R antagonist: -4; m5-HT2A agonist: 3

Results for CC(=O)Nc1cc(-c2ccccc2)cn2c(-c3cccc(C(C)=O)c3)cnc12 ?
MC4R barr agon: 21*; MC4R antagonist: 6; m5-HT2A agonist: 1; MC4R barr ag: 20*; MOR DOR agonist: 3

What do the screens show for `OC(CNCCc1ccc(Cl)cc1)COc1ccc2ccccc2c1` (stereo unspecified)?
Lipid droplet: 9; MC4R barr agon: 20*; MC4R antagonist: -4; m5-HT2A agonist: 10; MC4R barr ag: 15*; MOR DOR agonist: 5

Results for COc1cc(/C=C/CN2CCN(Cc3ccc(C)o3)C(CCO)C2)ccc1O (stereo unspecified) ?
Lipid droplet: 24; MC4R barr agon: -2; MC4R antagonist: 1; m5-HT2A agonist: 2; PREPL inh: 7; NTR1 ag: 0

Results for CCc1nc2ccc(C(=O)Nc3ccc(OC)c(OC)c3)cn2c1N(C)Cc1cccs1 ?
MC4R barr agon: -2; MC4R antagonist: 5; m5-HT2A agonist: -8

How did Cc1cc(C)cc(OCC(=O)Nc2ccccc2C(=O)NCc2ccco2)c1 do in these assays?
Lipid droplet: -1; MC4R barr agon: 31*; MC4R antagonist: -1; m5-HT2A agonist: -3; PREPL inh: -13; NTR1 ag: 3; MC4R barr ag: 1; MOR DOR agonist: 5

How did COC(=O)c1cc(OC)c(OC)cc1NC(=O)Nc1ccc(OC)cc1 do in these assays?
Lipid droplet: 9; MC4R barr agon: 14*; MC4R antagonist: 9; m5-HT2A agonist: -2; PREPL inh: 7; NTR1 ag: 0; MC4R barr ag: -1; MOR DOR agonist: 2

What do the screens show for `O=C1CCCN1C1CCN(Cc2ccccc2)S(=O)(=O)N1` (stereo unspecified)?
m5-HT2A agonist: 5

Results for N=c1c(C(=O)NCCN2CCOCC2)cc2c(=O)n3ccccc3nc2n1Cc1ccc(F)cc1 ?
Lipid droplet: -23; MC4R barr agon: -2; MC4R antagonist: -3; m5-HT2A agonist: 10; PREPL inh: 1; NTR1 ag: 2
